16 molecules from ChEMBL document CHEMBL4699497, “Synthesis of indole-tethered [1,3,4]thiadiazolo and [1,3,4]oxadiazolo[3,2-a]pyrimidin-5-one hybrids as anti-pancreatic cancer agents” (Bioorg Med Chem Lett, 2020) can be followed below.

In this assay the test system is PANC-1. Kind of assay: Cytotoxicity against human PANC1 cells assessed as reduction in cell viability measured after 48 hrs by MTS assay. Type of assay: functional, cell-based. The settings on record: for IC50: PANC-1, 48 h. The essentials: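 Human PANC-1 pancreatic cancer cells exposed to a range of doses of each compound for 48 h. Surviving cells quantified by MTS viability read-out, and IC50 derived from the dose-response curves.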
Background: Tetrazolium dyes change colour on reduction, which living cells bring about.

The term IC50 denotes the concentration at which inhibition is half-maximal. Consider `Cc1cc2ccccc2n1-c1cnc2sc(-c3ccc(Br)cc3)nn2c1=O`, for which the IC50 is above 100 µM. `O=c1c(-n2ccc3ccccc32)cnc2sc(-c3ccc(Cl)cc3)nn12`: the IC50 is above 100 µM.

Regarding `O=c1c(-n2ccc3ccccc32)cnc2sc(-c3ccc(Br)cc3)nn12`, the IC50 is above 100 µM. `O=c1c(-n2ccc3ccccc32)cnc2oc(-c3ccc(Cl)cc3)nn12`: the inhibition entry was “Dose-dependent effect” and the half-inhibitory concentration (IC50) was determined as 94.9 µM. Regarding `O=c1c(-n2ccc3ccccc32)cnc2sc(-c3cccc(Br)c3)nn12`, the half-inhibitory concentration (IC50) was above 100 µM.

For the molecule `O=c1c(-n2ccc3ccccc32)cnc2oc(-c3ccc(Br)cc3)nn12`, the inhibition entry was “Dose-dependent effect” and the IC50 was determined as 90.5 µM. Regarding `O=c1c(-n2ccc3ccccc32)cnc2sc(-c3ccccc3)nn12`, the IC50 was above 100 µM.

As for `O=c1c(-n2ccc3ccccc32)cnc2oc(-c3ccccc3Cl)nn12`, the inhibition entry was “Dose-dependent effect” and the IC50 is 7.7 µM. The corresponding values for `Cc1cc2ccccc2n1-c1cnc2oc(-c3ccc(Cl)cc3)nn2c1=O` are “Dose-dependent effect” and 40 µM. For `Cc1cc2ccccc2n1-c1cnc2sc(-c3ccccc3)nn2c1=O`, the IC50 is above 100 µM. On the same count and under the same terms, the value for `Cc1cc2ccccc2n1-c1cnc2sc(-c3cccc(Br)c3)nn2c1=O` was above 100 µM. As for `O=c1c(-n2ccc3ccccc32)cnc2oc(-c3ccccc3)nn12`, the inhibition entry was “Dose-dependent effect” and the IC50 is 21.1 µM. As for `Nc1ccn([C@@H]2O[C@H](CO)[C@@H](O)C2(F)F)c(=O)n1` [GEMCITABINE], the IC50 was above 500 µM. Still for that read-out and setting: the value for `O=c1c(-n2ccc3ccccc32)cnc2sc(-c3ccccc3Cl)nn12` was above 100 µM; that for `Cc1cc2ccccc2n1-c1cnc2sc(-c3ccccc3Cl)nn2c1=O` was above 100 µM. Same read-out and setting: under `O=c1c(-n2ccc3ccccc32)cnc2sc(-c3cccc(Cl)c3)nn12` stands above 100 µM.
